Assay outcomes as filed in PubChem.
PKA-R2B activ: activators of PKA-R2B holoenzyme, primary screen, biochemical, fluorescence polarization, Cy5-IP20, human | cAMP-dependent protein kinase catalytic subunit beta (Homo sapiens) + cAMP-dependent … | activation, % at 11.4 µM | PKA-R2B holoenzyme dissociation; R2B truncated from residue 108, S112A mutant; 0% DMSO only, 100% 113 µM cGMP | 340,000 compounds, 0.079% hits | AID 504700, 2011;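 active means activation above a cutoff set at the mean over all compounds plus 3 SD, cut at about 18% in these data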;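 further: higher means more holoenzyme dissociation and a rise in polarization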
Target sequence (P31323 whole entry, looked up, other chains not shown, the tested form may be a part): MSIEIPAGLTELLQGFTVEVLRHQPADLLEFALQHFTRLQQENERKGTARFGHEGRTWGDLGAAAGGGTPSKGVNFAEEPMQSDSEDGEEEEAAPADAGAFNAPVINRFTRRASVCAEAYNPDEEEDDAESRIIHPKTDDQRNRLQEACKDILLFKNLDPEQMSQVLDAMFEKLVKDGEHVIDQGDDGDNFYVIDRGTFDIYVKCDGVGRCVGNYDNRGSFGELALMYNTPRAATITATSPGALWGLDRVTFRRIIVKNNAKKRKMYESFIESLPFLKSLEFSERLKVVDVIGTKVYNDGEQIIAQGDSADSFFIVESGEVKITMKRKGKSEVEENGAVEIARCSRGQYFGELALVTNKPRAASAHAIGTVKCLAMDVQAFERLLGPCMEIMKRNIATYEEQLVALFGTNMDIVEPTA
IMP-1 inh-1: IMP-1 metallo-beta-lactamase inhibitors, primary screen, biochemical, epi-absorbance readout, Pseudomonas aeruginosa enzyme; metallo-beta-lactamase IMP-1 (Pseudomonas aeruginosa); purified IMP-1, nitrocefin hydrolysis, epi-absorbance fluorescence; inhibition, % at 5.6 µM; 290,000 compounds, 0.45% hits; AID 1556, 2009;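 active means inhibition above the mean plus 3 SD of all compounds in the same screening run, cut at about 4.5% in these data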;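 further: 0% = IMP-1 with DMSO and 100% = DMSO wells lacking enzyme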
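system = purified recombinant IMP-1 beta-lactamase | amount = 0.2 nM IMP-1, as dispensed | medium = HEPES buffer pH 7.1 with ZnSO4 and Brij 35 | times = 25 °C, 15 min preincubation, 25 min reaction | detection = plate fluorescence quenching by hydrolysis product, ex 480/em 530 nm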
bovine MsrA act: bovine MsrA enzyme activators, primary screen, biochemical, absorbance, HTS. 360,000 compounds, 0.3% hits. AID 602163, 2012. Methionine sulfoxide reductase A (Bos taurus). purified bovine MsrA, absorbance read-out. activation, % at 10.6 µM; in the data active means activation above about 7.5%;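 further: 0% = vehicle and 100% = reference activator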
MsrA inh: bovine MsrA enzyme inhibitors, primary screen, biochemical, absorbance, HTS. inhibition, % at 15.5 µM. AID 651718, 2012. Methionine sulfoxide reductase A (Bos taurus). 360,000 compounds, 0.75% hits. purified bovine MsrA, absorbance read-out; in the data active means inhibition above about 4.5%;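 further: 0% = vehicle wells with enzyme and 100% = reference inhibitor wells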
VIM-2 inhibitor: VIM-2 metallo-beta-lactamase inhibitors, primary screen, biochemical, epi-absorbance readout, Pseudomonas aeruginosa enzyme | purified VIM-2, nitrocefin hydrolysis, epi-absorbance fluorescence | inhibition, % at 5.6 µM | 290,000 compounds, 0.89% hits | AID 1527, 2009;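 active means inhibition above the mean of all tested compounds plus 3 SD, cutoff set per screening run, cut at about 7.5% in these data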;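 further: red hydrolysis product quenches plate fluorescence so inhibitors raise well fluorescence; 0% = enzyme with DMSO and 100% = DMSO without enzyme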
PKA-R1A act: activators of PKA-R1A holoenzyme, primary screen, biochemical, fluorescence polarization, Cy5-IP20, bovine R1A, mouse PKAc; cAMP-dependent protein kinase type I-alpha regulatory subunit (Bos taurus) + …; PKA-R1A dissociation; scaled: DMSO 0%, 113 µM cGMP 100%; activation, % at 11.4 µM; 340,000 compounds, 0.083% hits;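 active means percent activation above the mean of all tested compounds plus 3 SD, cut at about 19% in these data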;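 further: higher means more PKAc released from R1A so a rise in polarization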
IMP-1 inh-2: IMP-1 metallo-beta-lactamase inhibitors, confirmation, selectivity assay for selective VIM-2 inhibitor project, biochemical, epi-absorbance readout, triplicate; purified IMP-1, nitrocefin hydrolysis, epi-absorbance fluorescence; 1,300 tested, under 10 active; inhibition, % at 5.6 µM; shares compounds with VIM-2 inhibitor; call rule not given here;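 further: 0% = enzyme with vehicle and 100% = vehicle without enzyme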
VIM-2 FRET ctr: VIM-2 inhibitors in FRET format, confirmation, artefact control for selective VIM-2 inhibitor project, biochemical, epi-absorbance artifact exclusion; shares compounds with VIM-2 inhibitor; purified VIM-2, CCF2 FRET substrate hydrolysis; inhibition, % at 5.6 µM; 1,300 compounds, 23% hits; AID 1857, 2009;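 active means inhibition above the mean of all tested compounds plus 3 SD, cut at about 19% in these data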;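 further: 0% = VIM-2 plus DMSO and 100% = no enzyme wells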
TEM-1 counter: TEM-1 serine beta-lactamase inhibitors, counter-screen for VIM-2 inhibitor project, biochemical, epi-absorbance, HTS; inhibition, % at 5.6 µM; shares compounds with VIM-2 inhibitor; Purified TEM-1, nitrocefin hydrolysis, epi-absorbance fluorescence; 1,300 compounds, 3% hits;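 active means inhibition above that campaign's mean inhibition plus 3 SD, cut at about 0.46% in these data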;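 further: 0% = TEM-1 with DMSO and 100% = TEM-1 with 100 µM potassium clavulanate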
Target sequence (P62593 whole entry, looked up): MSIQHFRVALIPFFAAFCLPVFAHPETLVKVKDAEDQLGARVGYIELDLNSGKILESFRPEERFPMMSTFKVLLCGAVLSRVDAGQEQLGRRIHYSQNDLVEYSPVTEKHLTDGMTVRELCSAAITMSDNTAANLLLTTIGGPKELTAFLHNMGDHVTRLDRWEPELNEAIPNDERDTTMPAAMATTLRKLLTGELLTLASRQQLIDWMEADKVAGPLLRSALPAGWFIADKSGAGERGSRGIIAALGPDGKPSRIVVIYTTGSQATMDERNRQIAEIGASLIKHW
VIM-2 confirm 2: VIM-2 metallo-beta-lactamase inhibitors, confirmation, biochemical, epi-absorbance, hits shared with IMP-1 screen; 1,300 compounds, 96% hits; inhibition, % at 5.6 µM; shares compounds with VIM-2 inhibitor; purified VIM-2, nitrocefin hydrolysis;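 active means inhibition of the VIM-2 beta-lactamase enzyme above about 11% from the earlier first-round screen, limit read from the data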;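 further: 0% = VIM-2 with DMSO and 100% = buffer wells without enzyme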
Starred values were filed as active, the others as inactive; · = no result given. The list is not random: actives were taken first. Their share in the collection is about 2.1%.

SMILES	PKA-R2B activ	IMP-1 inh-1	bovine MsrA act	MsrA inh	VIM-2 inhibitor	PKA-R1A act	IMP-1 inh-2	VIM-2 FRET ctr	TEM-1 counter	VIM-2 confirm 2
CCOC(=O)c1cnc(-n2nc(C)cc2C)nc1NCc1ccccc1	-5.8	-4.4	-12.7	-0.6	36.0*	-13.8	-5.1	-38.0	-5.0	50.5*
COCCN(CC(=O)Nc1cccc(C)c1C)C(=O)c1ccc(S(=O)(=O)N2CCOCC2)cc1	3.5	·	-4.3	0.9	·	-10.2	·	·	·	·
COc1ccc2[nH]c(C(=O)O)c(CCN3C(=O)c4cccc([N+](=O)[O-])c4C3=O)c2c1	-4.6	-2.1	-7.2	-0.9	14.3*	0.1	-3.5	79.5*	-6.3	65.0*
COC1OC(COCc2ccccc2)C2OC(C)(C)OC2C1O (stereo unspecified)	·	·	·	0.2	·	·	·	·	·	·
CCOc1ccc(N(CC(=O)NC(C)C)C(=O)CCC(=O)Nc2ccccn2)cc1	2.3	-0.5	-0.5	-1.0	-1.1	3.9	·	·	·	·
COc1ccc2c(c1)c(=O)c(C(=O)O)c(-c1ccc3c(c1)OCO3)n2C	11.7	-1.5	-4.2	0.7	40.3*	-0.3	-2.9	73.2*	-5.7	59.0*
CCCN1CCN(C(=O)Cn2nc(C)n3c(cc4sccc43)c2=O)CC1	13.2	-2.3	-1.6	-1.2	18.3*	-4.1	-3.0	1.3	-6.0	23.2*
O=C(Cc1ccc(F)cc1)Nc1cc(S(=O)(=O)N2CCOCC2)ccc1N1CCCCC1	3.6	·	1.1	-0.6	·	3.3	·	·	·	·
O=C(O)c1cc(Cl)ccc1-c1ccc(/C=C/c2cc(C(F)(F)F)[nH]c(=O)n2)o1	-9.4	3.3	-6.0	1.4	1.9	-4.4	·	·	·	·
CN1C(=O)/C(=C2\SC(N3CCCCCC3)=NC2=O)c2ccccc21	-7.3	-2.5	-12.9	0.7	12.8*	-14.2	-3.6	-7.0	-8.9	26.5*
CN(C)S(=O)(=O)c1cccc(NC(=S)N/N=C/c2cccc(O)c2)c1	-7.9	-1.6	0.8	2.7	18.1*	-12.4	-2.7	16.1	-7.5	14.1*
O=C(N/N=C/c1ccncc1)c1cccc(S(=O)(=O)Nc2ccc(Cl)cc2)c1	6.3	-0.4	-6.4	-0.2	1.1	-2.8	·	·	·	·
CCCc1cc(=O)oc2c3c(cc(OCC(=O)N[C@@H](CSC)C(=O)O)c12)OC(C)(C)CC3	4.0	-3.3	-2.3	2.1	37.0*	7.9	-2.2	67.8*	-6.9	43.9*
CCN(CC(=O)Nc1c(F)cccc1F)C(=O)CN1C(=O)C2CCCCC2C1=O (stereo unspecified)	1.0	·	1.9	0.1	·	1.8	·	·	·	·
Cc1cc(Nc2ccc(C)c(Br)c2)n2nc(C)nc2n1	-0.3	-3.7	-1.4	-0.3	13.8*	2.3	-3.7	-1.6	-6.8	27.6*
CNc1cc(C)c(C#N)c2nc3ccccc3n12	0.8	-4.8	-1.6	0.3	23.8*	-7.2	-3.0	2.3	-6.5	35.4*
O=C1Nc2cc(C(=O)NCCCN3CCOCC3)ccc2S/C1=C/c1ccccc1F	-0.3	-1.2	-6.6	1.0	29.7*	-2.5	-3.2	49.5*	-6.3	34.0*
O=C(c1ccccc1)c1ccc(N2CCNCC2)cc1	·	-3.4	·	·	18.2*	·	-2.9	-3.7	-3.8	45.6*
O=C1c2ccccc2-c2nc3ccccc3cc21	-9.6	-4.1	-10.4	0.3	12.3*	-5.2	-3.9	0.4	-11.2	17.4*
Cc1nc2sccn2c(=O)c1S(=O)(=O)NCC1CCN(Cc2ccc(Cl)cc2)CC1	-7.2	·	-1.2	1.1	·	-4.9	·	·	·	·
CCc1ccc(/C=N/Nc2ncnc3nc[nH]c23)cc1	-0.5	-3.1	-3.9	2.0	15.1*	5.5	-2.8	-14.6	-1.1	42.8*
CCN1CCN(Cc2c(O)ccc3c(=O)c(-c4ccccc4OC)coc23)CC1	1.9	-1.4	-4.0	1.4	-1.6	-6.1	·	·	·	·
Cc1ccc(C(C)(C)C)cc1S(=O)(=O)N1CCC(C(=O)N2CCN(c3ccc(O)cc3)CC2)CC1	-11.4	·	-7.1	-0.3	·	-5.0	·	·	·	·
C=CCOC(=O)C1=C[C@H](c2csc3ccccc23)C[C@H](OCCCCO)O1	-11.1	·	-10.4	-0.2	·	-1.6	·	·	·	·
O=C(Nc1ccc(C(=O)O)cc1)/C(=C\c1ccc2c(c1)OCO2)NC(=O)c1ccccc1	-7.8	-3.3	-16.4	3.9	-2.5	1.4	·	·	·	·
SMILES	PKA-R2B activ	IMP-1 inh-1	bovine MsrA act	MsrA inh	VIM-2 inhibitor	PKA-R1A act	IMP-1 inh-2	VIM-2 FRET ctr	TEM-1 counter	VIM-2 confirm 2
Brc1ccc(CSc2ccc3nnc(-c4ccccn4)n3n2)cc1	-2.9	-2.8	-2.3	-0.2	25.0*	-6.1	-3.8	-4.5	-7.2	51.6*
COc1cccc(C=Nc2ccc(N3CCOCC3)cc2)c1O	-15.9	-18.9	-0.4	0.1	-1.3	-5.8	·	·	·	·
COC(=O)c1ccc(-c2ccc(C(=O)N3CCCN(C)CC3)cc2)cc1	·	-4.3	·	·	13.4*	·	-3.9	29.7*	-6.5	21.1*
CCN(CC)CCOc1ncnc2c1oc1ccccc12	-2.4	-0.3	-2.8	-0.9	14.6*	3.8	-2.8	1.0	-4.9	13.8*
CN(CCC#N)C(=O)c1cc2c(Cl)nc3ccccc3c2s1	-4.7	-2.2	-0.6	-0.7	20.2*	3.6	-3.7	7.2	-6.2	25.3*
COc1ccccc1NS(=O)(=O)c1ccc(C)c(NC(=O)C2CCCO2)c1 (stereo unspecified)	-6.1	·	0.3	0.1	·	-0.2	·	·	·	·
COc1cc(-c2nn3c(-c4ccccc4)nnc3s2)cc(OC)c1OC	-2.5	-3.0	-11.9	1.0	18.1*	-2.2	-2.4	38.5*	-5.4	36.5*
CN1CCN(C(=O)CCc2nc3ccccc3c(=O)[nH]2)CC1	6.5	-1.4	1.5	0.6	21.3*	-12.5	-3.4	0.1	-5.7	42.0*
COC(=O)c1[nH]c2ccc(C)cc2c1NC(=O)CCN1CCN(C2CCCCC2)CC1	·	-0.8	·	·	-3.4	·	·	·	·	·
